Converted amounts (≈) assume the structure as drawn.
Assays:
[1] = target: T1, Cytochrome P450 2B6 (Homo sapiens, UniProt P20813); assay: Drug metabolism of the compound assessed as CYP2B6 (unknown origin)-mediated formation of metabolites with retention time of 1.92 mins at 5 uM by UPLC-MS/MS analysis; assay type: ADME; settings: 0.032 h
T1 sequence (P20813 whole entry): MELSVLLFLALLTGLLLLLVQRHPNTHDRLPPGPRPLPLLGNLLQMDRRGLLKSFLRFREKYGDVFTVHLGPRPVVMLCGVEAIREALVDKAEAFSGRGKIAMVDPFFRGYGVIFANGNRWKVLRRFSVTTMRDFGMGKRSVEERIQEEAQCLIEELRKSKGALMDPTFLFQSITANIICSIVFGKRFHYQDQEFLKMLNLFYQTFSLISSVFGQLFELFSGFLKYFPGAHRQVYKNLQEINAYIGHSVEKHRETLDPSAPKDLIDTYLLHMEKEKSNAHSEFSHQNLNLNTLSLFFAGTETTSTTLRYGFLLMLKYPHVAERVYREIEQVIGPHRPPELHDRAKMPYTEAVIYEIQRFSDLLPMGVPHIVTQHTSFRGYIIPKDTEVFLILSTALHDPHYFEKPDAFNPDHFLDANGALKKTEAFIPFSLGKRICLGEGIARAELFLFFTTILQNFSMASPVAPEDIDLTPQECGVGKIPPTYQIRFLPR
How it was run: (§1)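 cDNA-expressed human CYPs (20 pmol/ml; panel 1A1–3A7) incubated with 5 μM substrate in 100 mM potassium phosphate, pH 7.4. 5-min equilibration at 37°C, then NADPH regenerating system, 60 min at 37°C. Acetonitrile stop, liquid–liquid extraction, UPLC-MS/MS detection of dihydroxylated products. Mean ± SD, n = 3.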

[2] = test system: Liver microsome; assay: Drug metabolism in human liver microsomes assessed as formation of metabolites with retention time of 1.92 mins at 20 uM by UPLC-MS/MS analysis; assay type: ADME; settings: 0.032 h
How it was run: (§2)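 Substrate at 20 μM with pooled human liver microsomes (1 mg/mL) in 100 mM potassium phosphate, pH 7.4. 5-min equilibration at 37°C, then NADPH regenerating system added, 60 min at 37°C. Stopped with acetonitrile, liquid–liquid extracted (hexane:ethyl acetate), and dihydroxylated products read by UPLC-MS/MS at MRM m/z 346 > 262.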

[3] = Seminal plasma protein binding in human treated with 100 mg of efavirenz administered every 4 hrs by ultrafiltration method; assay type: ADME, cell-free; settings: male, read-out: PPB (converted)
How it was run: (§3)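 Ultrafiltration through 10-kDa membrane of 100 μl sample preincubated 1 h at 37°C, centrifuged at 37°C with filtrate collected every 15 min for 45 min and measured by UPLC-MS/MS. Free level at time zero back-extrapolated by linear regression. […]. For blood plasma, metabolites were spiked into blank plasma lots.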

[4] = target: T2, Cytochrome P450 1A1 (Homo sapiens, UniProt P04798); assay: Drug metabolism of the compound assessed as CYP1A1 (unknown origin)-mediated formation of dihydroxylated metabolites with retention time of 1.56 mins at 5 uM by UPLC-MS/MS analysis; assay type: ADME; settings: 0.026 h; how it was run: as §1
T2 sequence (P04798 whole entry): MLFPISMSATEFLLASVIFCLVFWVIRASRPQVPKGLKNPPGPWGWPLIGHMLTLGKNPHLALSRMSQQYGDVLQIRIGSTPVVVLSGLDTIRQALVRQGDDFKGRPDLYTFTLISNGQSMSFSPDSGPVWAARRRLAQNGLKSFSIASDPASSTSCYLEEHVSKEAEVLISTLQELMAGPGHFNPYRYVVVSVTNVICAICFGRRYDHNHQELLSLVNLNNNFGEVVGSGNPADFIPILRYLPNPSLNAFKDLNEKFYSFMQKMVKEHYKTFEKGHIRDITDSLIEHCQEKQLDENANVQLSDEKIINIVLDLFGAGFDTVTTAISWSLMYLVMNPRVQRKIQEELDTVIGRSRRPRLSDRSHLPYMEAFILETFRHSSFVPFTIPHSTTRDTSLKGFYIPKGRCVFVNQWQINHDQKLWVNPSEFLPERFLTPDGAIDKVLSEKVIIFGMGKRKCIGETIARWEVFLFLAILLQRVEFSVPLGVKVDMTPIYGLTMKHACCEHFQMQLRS

[5] = Blood plasma concentration in human treated with 100 mg of efavirenz administered […] by UPLC-MS/MS analysis; assay type: ADME, cell-free
How it was run: (§4)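 Patient samples (subjects on once-daily EFV regimen; paired plasma/CSF from 13 participants) extracted and total metabolite levels quantified by UPLC-MS/MS. Fluorinated EFV analog used as internal standard. MRM detection, calibrated linear 0.5–500 ng/ml. Values reported as median (IQR).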

[6] = test system: Liver microsome; assay: Drug metabolism in human liver microsomes assessed as formation of metabolites with retention time of 1.73 mins at 20 uM by UPLC-MS/MS analysis; assay type: ADME; settings: 104 s; how it was run: as §2
[7] = Fraction unbound in human seminal plasma treated with 100 mg of efavirenz administered every 4 hrs by ultrafiltration method; assay type: ADME; how it was run: as §3
[8] = target: T1, Cytochrome P450 2B6; assay: Drug metabolism of the compound assessed as CYP2B6 (unknown origin)-mediated formation of dihydroxylated metabolites with retention time of 1.56 mins at 5 uM by UPLC-MS/MS analysis; assay type: ADME; settings: 0.026 h; how it was run: as §1
[9] = Blood plasma protein binding in human treated with 100 mg of efavirenz administered every 4 hrs by ultrafiltration method; assay type: ADME, cell-free; settings: read-out: PPB (converted); how it was run: as §3
[10] = test system: Human immunodeficiency virus 1; assay: Antiviral activity against HIV1 expressing Env-green fluorescent fusion protein infected in PBMC assessed as inhibition of viral activity after 72 hrs by flow cytometry analysis; assay type: functional, organism-based; settings: Human immunodeficiency virus 1, 72 h
How it was run: (§5)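 Activated CD4+ T cells from PBMCs (PHA 0.5 μg/ml, IL-2 100 U/ml, 3 days, 37°C) seeded at 1 × 10^5/well in RPMI + 50% FBS with IL-2. Compound in DMSO (<0.1%) added 3 h before spinoculation with single-round HIV-1 Env-GFP reporter virus. GFP read by flow cytometry after 72 h. Infectivity is fraction unaffected relative to virus-only and no-virus controls.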

[11] = target: T2, Cytochrome P450 1A1; assay: Drug metabolism of the compound assessed as CYP1A1 (unknown origin)-mediated formation of dihydroxylated metabolites with retention time of 1.73 mins at 5 uM by UPLC-MS/MS analysis; assay type: ADME; settings: 104 s; how it was run: as §1
[12] = Seminal plasma concentration in human treated with 100 mg of efavirenz administered every 4 hrs by UPLC-MS/MS analysis; assay type: ADME, cell-free; settings: male
[13] = Drug level in human cerebrospinal fluid treated with 100 mg of efavirenz administered […] by UPLC-MS/MS analysis; assay type: ADME, tissue-based; settings: read-out: Drug uptake; how it was run: as §4
[14] = Ratio of drug level in seminal plasma to blood plasma in human at 100 mg administered every 4 hrs by UPLC-MS/MS analysis; assay type: ADME, cell-free; settings: male
[15] = test system: Liver microsome; assay: Drug metabolism in human liver microsomes assessed as formation of dihydroxylated metabolites with retention time of 1.56 mins at 20 uM by UPLC-MS/MS analysis; assay type: ADME; settings: 0.026 h; how it was run: as §2
[16] = target: T1, Cytochrome P450 2B6; assay: Drug metabolism of the compound assessed as CYP2B6 (unknown origin)-mediated formation of dihydroxylated metabolites with retention time of 1.73 mins at 5 uM by UPLC-MS/MS analysis; assay type: ADME; settings: 104 s; how it was run: as §1
[17] = Ratio of drug level in seminal plasma to blood plasma in human treated with 100 mg of efavirenz administered every 4 hrs by UPLC-MS/MS analysis; assay type: ADME, cell-free; settings: male
[18] = target: T3, Cytochrome P450 2C8 (Homo sapiens, UniProt P10632); assay: Drug metabolism of the compound assessed as CYP2C8 (unknown origin)-mediated formation of dihydroxylated metabolites with retention time of 1.92 mins at 5 uM by UPLC-MS/MS analysis; assay type: ADME; settings: 0.032 h; how it was run: as §1
T3 sequence (P10632 whole entry): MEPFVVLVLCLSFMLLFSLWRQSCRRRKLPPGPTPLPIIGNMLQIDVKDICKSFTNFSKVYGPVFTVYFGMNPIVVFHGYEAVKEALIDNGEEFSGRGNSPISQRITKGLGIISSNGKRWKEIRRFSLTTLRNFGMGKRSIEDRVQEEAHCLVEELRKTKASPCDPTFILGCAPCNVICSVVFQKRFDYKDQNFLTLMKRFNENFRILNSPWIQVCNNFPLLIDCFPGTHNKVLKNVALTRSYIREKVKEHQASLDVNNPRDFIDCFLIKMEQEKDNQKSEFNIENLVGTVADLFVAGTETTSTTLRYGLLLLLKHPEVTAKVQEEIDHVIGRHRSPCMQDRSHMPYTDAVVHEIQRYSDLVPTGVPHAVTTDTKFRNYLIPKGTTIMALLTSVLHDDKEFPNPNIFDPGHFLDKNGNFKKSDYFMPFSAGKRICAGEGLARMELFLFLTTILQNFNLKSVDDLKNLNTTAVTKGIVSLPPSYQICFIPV

[19] = test system: Plasma; assay: Drug metabolism in human seminal plasma assessed as retention time of dihydroxylated metabolites treated with 100 mg of efavirenz administered every 4 hrs by UPLC-MS/MS analysis; assay type: ADME, cell-free
[20] = test system: Plasma; assay: Drug metabolism in human seminal plasma assessed as retention time treated with 100 mg of efavirenz administered every 4 hrs by UPLC-MS/MS analysis; assay type: ADME, cell-free
[21] = Seminal plasma protein binding in human at 100 mg administered every 4 hrs by ultrafiltration method; assay type: ADME, cell-free; how it was run: as §3
[22] = test system: Plasma; assay: Total seminal plasma concentration in human; assay type: ADME, cell-free
[23] = test system: Plasma; assay: Drug metabolism in human blood plasma assessed as formation of N- and O-linked glucuronidated metabolite at 100 mg administered every 4 hrs by UPLC-MS/MS analysis; assay type: ADME, cell-free
[24] = Drug level in human cerebrospinal fluid; assay type: ADME, tissue-based; how it was run: as §4
[25] = Drug metabolism in human seminal plasma assessed as formation of N- and O-linked glucuronidated metabolite at 100 mg administered every 4 hrs by UPLC-MS/MS analysis; assay type: ADME, cell-free
[26] = test system: Human immunodeficiency virus 1; assay: Antiviral activity against HIV1; assay type: functional, organism-based; how it was run: as §5
[27] = Blood plasma protein binding in human at 100 mg administered every 4 hrs by ultrafiltration method; assay type: ADME, cell-free; settings: read-out: PPB (converted); how it was run: as §3
[28] = test system: Plasma; assay: Total blood plasma concentration in human; assay type: ADME, cell-free

Compound | Drug metabolism [1] | Drug metabolism [2] | fraction unbound at 4 h [3] | concentration [5] [ng/mL] | Cp(f) [7] [ng/mL] | fraction unbound at 4 h [9] | IC50 [10] [µg/mL] | concentration at 4 h [12] [ng/mL] | concentration [13] [ng/mL] | Kp at 4 h [17] | Drug metabolism [18] | further results
O=C1Nc2c(O)cc(Cl)cc2[C@@](C#CC2CC2)(C(F)(F)F)O1 | metabolite_detected | metabolite_detected | 0.038 | 314 | 10.16 | 0.0003 | 0.0422 (≈ 0.127 µM) | 358 | 3.37 | – | – | Drug metabolism [4]: metabolite_detected; Drug metabolism [6]: metabolite_detected; Drug metabolism [8]: metabolite_detected; Drug metabolism [11]: metabolite_detected; Kp at 4 h [14]: 145; Drug metabolism [15]: metabolite_detected; Drug metabolism [16]: metabolite_detected
O=C1Nc2cc(O)c(Cl)cc2[C@@](C#CC2CC2)(C(F)(F)F)O1 | metabolite_detected | metabolite_detected | 0.619 | 8.84 | 6.55 | 0.0038 | 0.0447 (≈ 0.135 µM) | 10.2 | – | 188 | metabolite_detected | –
O=C1Nc2c(O)cc(Cl)cc2[C@@](C#CC2(O)CC2)(C(F)(F)F)O1 | – | – | 0.846 | 5.63 | 4.04 | 0.0039 | 2.24 (≈ 6.44 µM) | 5.43 | 0.375 | 209 | – | Retention time [19]: 1.56 min; Retention_time [20]: 1.56 min
O=C1Nc2ccc(Cl)cc2[C@@](C#CC2CC2)(C(F)(F)F)O1 [EFAVIRENZ] | metabolite_detected | metabolite_detected | – | – | – | – | 0.00036 (≈ 0.00114 µM) | – | – | – | metabolite_detected | PPB [21]: 95.1%; Cp [22]: 95 ng/mL; Drug metabolism [23]: metabolite_detected; Drug uptake [24]: 19 ng/mL; Drug metabolism [25]: metabolite_detected; IC50 [26]: 0.00051 µg/mL (≈ 0.00162 µM); fraction unbound at 4 h [27]: 0.0018; Cp [28]: 2170 ng/mL

From ChEMBL document CHEMBL3525980, “Compartmentalization and antiviral effect of efavirenz metabolites in blood plasma, seminal plasma, and cerebrospinal fluid” (Drug Metab Dispos, 2013)
